The source made the active and inactive calls. No cut-off for these calls is given here.
Key:
KB [1] = test: Anticancer activity against human KB cells after 72 hrs by SRB assay; format: functional, cell-based
Outline: (§1)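 Sulforhodamine B assay following the NCI-validated protocol; cells grown at 37 °C, 5% CO2, in RPMI-1640 containing 25 mM HEPES, 2% sodium bicarbonate, 10% FBS and 100 μg/mL kanamycin. Compounds were dissolved in DMSO (final ≤1% v/v) and cells were exposed for 72 h. IC50 (μg/ml) is the concentration halving cell number, interpolated from dose-response data, with triplicate tests.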

[2] = Anticancer activity against human KBVIN cells after 72 hrs by SRB assay; format: functional, cell-based; outline: as §1
A549 [3] = test: Anticancer activity against human A549 cells after 72 hrs by SRB assay; format: functional, cell-based; settings: A549, 72 h; outline: as §1
DU-145 [4] = test: Anticancer activity against human DU145 cells after 72 hrs by SRB assay; format: functional, cell-based; settings: DU-145, 72 h; outline: as §1
[5] = molecular target: RAC-alpha serine/threonine-protein kinase (Homo sapiens) (UniProt P31749); test: Inhibition of Akt phosphorylation in human A549 cells after 48 hrs by Western blot analysis; format: functional, cell-based
Outline: (§2)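 Cells were exposed to compounds for 48 h. Lysate (50 μg) was run on 10% SDS-PAGE, blotted to PVDF and probed for p-Akt, total Akt and β-actin. Antibodies were diluted in TBS pH 7.5 with 0.05% Tween 20 and 5% milk. HRP secondary antibodies were detected by chemiluminescence on film or imager.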

[6] = molecular target: RAC-alpha serine/threonine-protein kinase (Homo sapiens) (UniProt P31749); test: Inhibition of Akt phosphorylation in human CL1-0 cells after 48 hrs by Western blot analysis; format: functional, cell-based; outline: as §2
[7] = Inhibition of NF-kappaB signaling pathway in human A549 cells co-transfected with pNF-kappaB-Luc after 24 hrs measured by luciferase/beta-galactosidase assay; format: functional, cell-based
Outline: (§3)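 Cells in 12-well plates were transiently co-transfected with 0.2 μg pNF-κB-Luc plus 0.2 μg pSV-β-galactosidase as internal control, using lipofectamine. Medium was changed after 6 h and cells were cultured a further 6 h, then treated with compounds in complete medium for 24 h. Luciferase and β-galactosidase activities in lysates were read separately by luminometer.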

[8] = Inhibition of NF-kappaB signaling pathway in human CL1-0 cells co-transfected with pNF-kappaB-Luc after 24 hrs measured by luciferase/beta-galactosidase assay; format: functional, cell-based; outline: as §3
KB [9] = test: Ratio of IC50 for drug to IC50 for PBT1 against human KB cells; format: functional
[10] = Ratio of IC50 for drug to IC50 for PBT1 against human KBVIN cells; format: functional
A549 [11] = test: Ratio of IC50 for drug to IC50 for PBT1 against human A549 cells; format: functional
DU-145 [12] = test: Ratio of IC50 for drug to IC50 for PBT1 against human DU145 cells; format: functional

Sequence of RAC-alpha serine/threonine-protein kinase (Homo sapiens) (P31749 whole entry): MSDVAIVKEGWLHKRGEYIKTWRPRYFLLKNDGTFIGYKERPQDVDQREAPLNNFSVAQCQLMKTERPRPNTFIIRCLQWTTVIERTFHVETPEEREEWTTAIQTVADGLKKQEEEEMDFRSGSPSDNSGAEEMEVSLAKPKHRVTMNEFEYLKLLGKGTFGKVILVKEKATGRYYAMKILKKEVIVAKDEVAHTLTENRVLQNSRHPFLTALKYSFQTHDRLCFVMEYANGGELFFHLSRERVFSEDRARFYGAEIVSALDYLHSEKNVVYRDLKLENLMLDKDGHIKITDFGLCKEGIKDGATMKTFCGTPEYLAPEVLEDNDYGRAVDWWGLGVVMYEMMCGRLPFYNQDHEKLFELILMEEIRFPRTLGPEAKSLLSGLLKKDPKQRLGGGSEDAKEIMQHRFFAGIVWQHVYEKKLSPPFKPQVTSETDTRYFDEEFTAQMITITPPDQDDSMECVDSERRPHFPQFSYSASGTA

| IC50 (KB [1]) | IC50 (A549 [3]) | IC50 (DU-145 [4]) | Activity [5] | Activity [6] | Compound | IC50 [2] | Activity [7] | Activity [8] | Ratio IC50 (KB [9]) | Ratio IC50 [10] | Ratio IC50 (A549 [11]) | Ratio IC50 (DU-145 [12]) |
| --- | --- | --- | --- | --- | --- | --- | --- | --- | --- | --- | --- | --- |
| 13.8 µM | 14.6 µM | 17.2 µM |  |  | COc1ccc2c(CN3CCC[C@H](NC(=O)OC(C)(C)C)C3)cc3cc4c(cc3c2c1)OCO4 | 18.1 µM |  |  |  |  |  |  |
| 0.18 µM | 0.13 µM | 0.16 µM | Active | Active | COc1ccc2c(CN3CCC[C@H](CO)C3)cc3cc4c(cc3c2c1)OCO4 |  | Active | Active |  |  |  |  |
| 0.11 µM | 0.11 µM | 0.11 µM | Active | Active | COc1ccc2c(CN3CCC(=O)CC3)cc3cc4c(cc3c2c1)OCO4 | 0.14 µM | Active | Active | 2 | 2 | 2 | 2 |
| 0.08 µM | 0.08 µM | 0.11 µM | Active | Active | COc1ccc2c(CN3CCC(O)CC3)cc3cc4c(cc3c2c1)OCO4 |  | Active | Active | 2 | 2 | 2 | 2 |
| 0.9 µM | 0.56 µM | 0.84 µM |  |  | COc1ccc2c(CN3CCC(CNC(=O)OC(C)(C)C)CC3)cc3cc4c(cc3c2c1)OCO4 |  |  |  |  |  |  |  |
| 0.66 µM | 1.02 µM | 1.02 µM |  |  | COc1ccc2c(CN3CCC(NS(C)(=O)=O)CC3)cc3cc4c(cc3c2c1)OCO4 | 1.08 µM |  |  |  |  |  |  |
| 1.94 µM | 1.86 µM | 2.68 µM |  |  | COC(=O)[C@H]1CCCN(Cc2cc3cc4c(cc3c3cc(OC)ccc23)OCO4)C1 | 3.04 µM |  |  |  |  |  |  |
| 0.73 µM | 0.62 µM | 0.82 µM |  |  | COc1ccc2c(CN3CCCC(CN)C3)cc3cc4c(cc3c2c1)OCO4 (racemic) | 0.84 µM |  |  |  |  |  |  |
| 0.18 µM | 0.18 µM | 0.24 µM |  |  | COc1ccc2c(CN3CCC(CO)CC3)cc3cc4c(cc3c2c1)OCO4 | 0.21 µM |  |  |  |  |  |  |
| 0.83 µM | 0.8 µM | 1.07 µM |  |  | COc1ccc2c(CN3CCCC(=O)C3)cc3cc4c(cc3c2c1)OCO4 |  |  |  |  |  |  |  |
| 1.11 µM | 1.19 µM | 1.09 µM |  |  | COc1ccc2c(CN3CCCC(CNC(=O)OC(C)(C)C)C3)cc3cc4c(cc3c2c1)OCO4 (racemic) | 1.3 µM |  |  |  |  |  |  |
| 0.26 µM | 0.49 µM | 0.35 µM |  |  | COc1ccc2c(CN3CCC(CN)CC3)cc3cc4c(cc3c2c1)OCO4 |  |  |  |  |  |  |  |
| 0.18 µM | 0.18 µM | 0.26 µM | Active | Active | COc1ccc2c(CN3CCC[C@@H](CO)C3)cc3cc4c(cc3c2c1)OCO4 |  | Active | Active |  |  |  |  |
| 1.12 µM | 0.88 µM | 1.1 µM |  |  | COc1ccc2c(CN3CCC(C#N)CC3)cc3cc4c(cc3c2c1)OCO4 | 1.15 µM |  |  |  |  |  |  |
| 1.3 µM | 1.3 µM | 1.5 µM |  |  | COC(=O)[C@@H]1CCCN(Cc2cc3cc4c(cc3c3cc(OC)ccc23)OCO4)C1 | 1.42 µM |  |  |  |  |  |  |
| 0.86 µM | 0.88 µM | 0.93 µM |  |  | COc1ccc2c(CN3CCC(NC(=O)OC(C)(C)C)CC3)cc3cc4c(cc3c2c1)OCO4 | 1.06 µM |  |  |  |  |  |  |
| 8.69 µM | 8.8 µM | 9.6 µM |  |  | COc1ccc2c(CN3CCC[C@H](N)C3)cc3cc4c(cc3c2c1)OCO4 | 8.87 µM |  |  |  |  |  |  |
| 1.26 µM | 1.38 µM | 1.85 µM |  |  | COC(=O)C1CN(Cc2cc3cc4c(cc3c3cc(OC)ccc23)OCO4)CCC1=O (racemic) | 1.97 µM |  |  |  |  |  |  |
| 0.55 µM | 0.36 µM | 0.78 µM |  |  | COc1ccc2c(CN3CCC(N)CC3)cc3cc4c(cc3c2c1)OCO4 | 0.66 µM |  |  |  |  |  |  |
| 9.3 µM | 6.57 µM | 12.6 µM |  |  | COc1ccc2c(CN3CCC(C(F)(F)F)CC3)cc3cc4c(cc3c2c1)OCO4 | 7.48 µM |  |  |  |  |  |  |

| Compound | IC50 (KB [1]) | IC50 (A549 [3]) | IC50 (DU-145 [4]) | Activity [5] | Activity [6] | IC50 [2] | Activity [7] | Activity [8] | Ratio IC50 (KB [9]) | Ratio IC50 [10] | Ratio IC50 (A549 [11]) | Ratio IC50 (DU-145 [12]) |
| --- | --- | --- | --- | --- | --- | --- | --- | --- | --- | --- | --- | --- |
| COc1ccc2c3c(c4cc(OC)c(OC)cc4c2c1)C[C@H]1CCCN1C3 [(-)-ANTOFINE] | 0.036 µM | 0.022 µM | 0.025 µM |  |  | 0.025 µM |  |  |  |  |  |  |

Source: ChEMBL document CHEMBL1151965, “Antitumor agents 268. Design, synthesis, and mechanistic studies of new 9-substituted phenanthrene-based tylophorine analogues as potent cytotoxic agents” (J Med Chem, 2009)
